{
  "source": "PubChem BioAssay AID493238",
  "about": "(Broad Institute, 2011)",
  "note": "Values joined by “and” are separate entries in the source; they are usually repeats but may differ in a detail not shown here. Identical values can stand only once. Active and inactive are the calls of the source.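 The calls were made as follows: active = VEGF mRNA rise whose fitted curve reaches 40% activation within the highest concentration tested on that sample; inactive = the rest, including effects opposite to expected.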",
  "data": [
    {"tested_on": "U2OS VEGF mRNA induction, RT-PCR", "test": "activators raising VEGF transcript levels – cell-based, U2OS, RT-PCR, dry powder, set 2, orthogonal assay for HIF pathway activator project, dose response (AID 493238)", "details": "not given", "in_short": "(§1)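 Test system: human U2OS osteosarcoma cells, endogenous VEGF-A mRNA / Quantity: 2,000 cells/well / Times: 24 h pre-growth at 37 °C, 24 h compound treatment / Signal: TaqMan RT-qPCR, VEGF-A (FAM) with beta-actin (VIC) / Control set: DMSO as negative control / Replication: duplicates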", "values": [
      {"molecule": "O=C(NCCCCO)c1cc(-c2ccccc2)on1", "AC40": "5010 nM"},
      {"molecule": "CC(C)(C)CCNc1nc(-c2ccccn2)nnc1-c1ccccc1", "AC40": "768 nM and 974 nM"},
      {"molecule": "c1ccc(-c2ccc(CNc3nc(-c4ccccn4)nnc3-c3ccccc3)cc2)cc1", "AC40": "303 nM"},
      {"molecule": "Cn1c(-c2ccccc2)cnc1NC(=O)c1cc(-c2ccccc2)on1", "AC40": "35200 nM"},
      {"molecule": "OCC1CCN(Cc2ccc(O)c3ncccc23)CC1", "AC40": "3560 nM"},
      {"molecule": "c1ccc(-c2nnc(-c3ccccn3)nc2N2CCN(c3ccncc3)CC2)cc1", "AC40": "2120 nM"},
      {"molecule": "C[C@H](Nc1nc(-c2ccccn2)nnc1-c1ccccc1)C1CCCCC1", "AC40": "1390 nM"},
      {"molecule": "c1ccc(-c2nnc(-c3ccccn3)nc2N2CCC(N3CCOCC3)CC2)cc1", "AC40": "6520 nM"},
      {"molecule": "c1ccc(CNc2nc(-c3ccccn3)nnc2-c2ccccc2)cc1", "AC40": "1600 nM"},
      {"molecule": "O=C(c1cc(-c2ccccc2)on1)N1CCN(c2ccncc2)CC1", "AC40": "> 38000 nM (inactive)"},
      {"molecule": "c1ccc(-c2csc(Nc3nc(-c4ccccn4)nnc3-c3ccccc3)n2)cc1", "AC40": "597 nM"},
      {"molecule": "Cc1ccc(CNc2nc(-c3ccccn3)nnc2-c2ccccc2)cc1C", "AC40": "772 nM"},
      {"molecule": "OCCCNc1nc(-c2ccccn2)nnc1-c1ccccc1", "AC40": "8340 nM"},
      {"molecule": "O=C(NCCCN1CCOCC1)c1cc(-c2ccccc2)on1", "AC40": "23000 nM"},
      {"molecule": "Oc1ccc(CN2CCc3ccccc3C2)c2cccnc12", "AC40": "5310 nM and 5350 nM"},
      {"molecule": "CC(C)(C)c1ccc(CNc2nc(-c3ccccn3)nnc2-c2ccccc2)cc1", "AC40": "397 nM"},
      {"molecule": "c1ccc(-c2nnc(-c3ccccn3)nc2Nc2nc3ccccc3s2)cc1", "AC40": "510 nM"},
      {"molecule": "COc1ccccc1N1CCN(Cc2ccc(O)c3ncccc23)CC1", "AC40": "519 nM"},
      {"molecule": "CC(C)(C)OC(=O)N1CCN(Cc2ccc(O)c3ncccc23)CC1", "AC40": "10200 nM"},
      {"molecule": "c1ccc(-c2nnc(-c3ccccn3)nc2NCc2ccccn2)cc1", "AC40": "4520 nM"},
      {"molecule": "CC(C)(C)CCNC(=O)c1cc(-c2ccccc2)on1", "AC40": "> 38000 nM (inactive)"},
      {"molecule": "c1ccc(-c2cccc(CNc3nc(-c4ccccn4)nnc3-c3ccccc3)c2)cc1", "AC40": "601 nM"}
    ]},
    {"tested_on": "not listed separately", "test": "activators raising VEGF transcript levels – cell-based, U2OS, RT-PCR, dry powder, set 2, orthogonal assay for HIF pathway activator project, dose response (AID 493238)", "details": "U2OS VEGF mRNA induction, RT-PCR; at 38 µM (top of the series)", "in_short": "as §1", "values": [
      {"molecule": "Cc1cccc(NC(=O)c2cc(-c3ccccc3)on2)n1", "activation": "16.6% (inactive)"},
      {"molecule": "O=C(NC1Cc2ccccc2C1)c1cc(-c2ccccc2)on1", "activation": "2.5% (inactive)"},
      {"molecule": "O=C(c1cc(-c2ccccc2)on1)N1CCC(N2CCCC2)CC1", "activation": "13.9% (inactive)"},
      {"molecule": "CN1CCN(C(=O)c2cc(-c3ccccc3)on2)CC1", "activation": "5.56% (inactive)"},
      {"molecule": "Cc1ccc(CNC(=O)c2cc(-c3ccccc3)on2)cc1", "activation": "8.66% (inactive)"},
      {"molecule": "O=C(Nc1nnc(-c2ccccc2)s1)c1cc(-c2ccccc2)on1", "activation": "-3.69% (inactive)"},
      {"molecule": "O=C(Nc1cnc2ccccc2c1)c1cc(-c2ccccc2)on1", "activation": "-1.59% (inactive)"},
      {"molecule": "O=C(NCc1ccccc1)c1cc(-c2ccccc2)on1", "activation": "-10.1% (inactive)"},
      {"molecule": "O=C(Nc1ncc(-c2ccccc2)o1)c1cc(-c2ccccc2)on1", "activation": "-1.45% (inactive)"},
      {"molecule": "Cc1ccc(NC(=O)c2cc(-c3ccccc3)on2)cn1", "activation": "4.7% (inactive)"},
      {"molecule": "O=C(Nc1nc(-c2ccccc2)cs1)c1cc(-c2ccccc2)on1", "activation": "-5.33% (inactive)"},
      {"molecule": "Cc1cccc(CNC(=O)c2cc(-c3ccccc3)on2)c1", "activation": "8.64% (inactive)"},
      {"molecule": "O=C(c1cc(-c2ccccc2)on1)N1CCC(CO)CC1", "activation": "9.68% (inactive)"},
      {"molecule": "O=C(Nc1nc2ccccc2s1)c1cc(-c2ccccc2)on1", "activation": "18.7% (inactive)"},
      {"molecule": "O=C(c1cc(-c2ccccc2)on1)N1CCC(N2CCOCC2)CC1", "activation": "2.34% (inactive)"},
      {"molecule": "CN(C)CCNC(=O)c1cc(-c2ccccc2)on1", "activation": "5.67% (inactive)"},
      {"molecule": "Cn1c(NC(=O)c2cc(-c3ccccc3)on2)nc2ccccc21", "activation": "-9.2% (inactive)"},
      {"molecule": "O=C(c1cc(-c2ccccc2)on1)N1CCc2cccnc21", "activation": "5.33% (inactive)"},
      {"molecule": "O=C(NCCN1CCCCC1)c1cc(-c2ccccc2)on1", "activation": "-5.63% (inactive)"},
      {"molecule": "Cc1ccccc1CNC(=O)c1cc(-c2ccccc2)on1", "activation": "35.3% (inactive)"},
      {"molecule": "O=C(NCC1CCCCC1)c1cc(-c2ccccc2)on1", "activation": "-2.71% (inactive)"},
      {"molecule": "O=C(Nc1ccc2ccccc2n1)c1cc(-c2ccccc2)on1", "activation": "4.54% (inactive)"}
    ]}
  ]
}
